Reference: ChEMBL document CHEMBL1142205 (Antimicrob Agents Chemother, 2007)
Active and inactive are the calls of the source.

Key:
[1] = test system: Plasmodium falciparum; assay: Restoration of nuclear GCN5 activity in Plasmodium falciparum at 50 uM in presence of 400 units/ml superoxide dismutase
[2] = test system: Plasmodium falciparum; assay: (§1) Antimalarial activity against chloroquine-susceptible Plasmodium falciparum D10; type: functional, organism-based
How it was run: (§2)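 Asexual P. falciparum cultured in human O+ erythrocytes at 37°C under 5% CO2/3% O2 and sorbitol-synchronised. Ring stages were set at 1% parasitemia and 5% hematocrit in low-hypoxanthine medium, in triplicate. […] Uninfected-RBC counts were subtracted and IC50/IC90 taken by linear regression with 95% CI.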

[3] = test system: Plasmodium falciparum; assay: Inhibition of GCN5 in Plasmodium falciparum assessed as hyperacetylation of H3-K9 and H3-K14 at 20 uM after 12 hrs; conditions: 3D7, in the assay text read “hypoacetylation” for “hyperacetylation”
How it was run: (§3)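 Unsynchronized 3D7 cultures exposed to 20 μM drug for 4 or 12 h (aliquots treated from 0 or 8 h, all harvested at 12 h), with or without 300 μM mannitol. Histones acid-extracted, equal amounts run on SDS-PAGE and immunoblotted with acetylation site-specific antibodies; anti-H4 as loading control.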

[4] = test system: Plasmodium falciparum; assay: Increase of Plasmodium falciparum 3D7 nuclear DNA damage by real-time PCR analysis; type: functional
How it was run: (§4)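 3D7 early trophozoites at 5% parasitemia and 5% hematocrit exposed to drug or DMSO for 6 h at 37°C. Genomic DNA by proteinase K/phenol-chloroform, quantified by dot blot; SYBR green real-time PCR on 1 ng DNA. Lesions derived from CT shift relative to control, control amplification efficiency set at 1.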

[5] = test system: Plasmodium falciparum; assay: Growth restoration of Plasmodium falciparum at 50 uM with 300 uM mannitol; type: functional, organism-based
How it was run: (§5)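 Maturation assay: synchronized ring-stage parasites in 24-well plates with 50 μM drug and increasing mannitol concentrations. When control schizonts matured, schizonts per 5,000 red cells counted in each well.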

[6] = test system: Plasmodium falciparum; assay: Inhibition of nuclear GCN5 in Plasmodium falciparum after 8 hrs by liquid HAT assay at 25 to 100 uM
[7] = test system: Plasmodium falciparum; assay: Growth restoration of Plasmodium falciparum at 50 uM with 400 uM mannitol; type: functional, organism-based; how it was run: as §5
[8] = test system: Plasmodium falciparum; assay: Pro-oxidant activity in Plasmodium falciparum as increased ROS; type: functional, organism-based
How it was run: (§6)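 Parasitized cells preloaded with 50 μM DCFH-DA, 37°C, 30 min, washed, then exposed to drug for 4 h, alone or with mannitol (50 μM) or ascorbic acid plus reduced glutathione (1 mM each). Flow cytometry at ex 485/em 535 nm; ROS taken as mean fluorescence intensity. SD from three experiments.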

[9] = test system: Plasmodium falciparum; assay: Restoration of nuclear GCN5 activity in Plasmodium falciparum at 50 uM in presence of 300 uM mannitol
[10] = test system: Plasmodium falciparum; assay: Increased intracellular reactive oxygen species in Plasmodium falciparum at 1 uM; type: functional, organism-based; how it was run: as §6
[11] = test system: Plasmodium falciparum; assay: Increase in intracellular reactive oxygen species in Plasmodium falciparum at 50 uM; type: functional, organism-based; how it was run: as §6
[12] = test system: Plasmodium falciparum; assay: Growth inhibition of chloroquine-susceptible Plasmodium falciparum 3D7 at 5 uM; type: functional, organism-based
How it was run: (§7)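 Strain 3D7, sorbitol-synchronized rings, seeded at 0.5% parasitemia, 5% hematocrit in O+ erythrocytes, RPMI/Albumax medium, 37°C, 5% CO2/3% O2. Continuous exposure to 5 or 20 μM (or none); parasitemia counted daily for 4 days on Giemsa smears, three replicates per point.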

[13] = test system: Plasmodium falciparum; assay: Growth inhibition of chloroquine-resistant Plasmodium falciparum 7G8 at 20 uM; type: functional, organism-based
How it was run: (§8)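 Sorbitol-synchronised ring-stage parasites were seeded at 0.5% parasitemia and 5% hematocrit in 24-well plates. […] Parasitemia was counted daily for 4 days on Giemsa-stained smears, as means of three replicate samples.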

[14] = test system: Plasmodium falciparum; assay: Growth arrest of Plasmodium falciparum at 50 uM; type: functional, organism-based; how it was run: as §5
[15] = test system: Plasmodium falciparum; assay: Antimalarial activity against chloroquine-resistant Plasmodium falciparum 7G8; type: functional, organism-based; how it was run: as §2
[16] = test system: Plasmodium falciparum; assay: as §1; type: functional, organism-based; how it was run: as §2; remark: listed apart in the source
[17] = test system: Plasmodium falciparum; assay: Growth inhibition of chloroquine-resistant Plasmodium falciparum 7G8 at 5 uM; type: functional, organism-based; how it was run: as §8
[18] = test system: Plasmodium falciparum; assay: Increase of Plasmodium falciparum 3D7 mitochondrial DNA damage by real-time PCR analysis; type: functional; how it was run: as §4
[19] = test system: Plasmodium falciparum; assay: Activity of GCN5 in Plasmodium falciparum assessed as increase in acetylation of H3-K9 and H3-K14 at 20 uM in presence of mannitol; how it was run: as §3
[20] = test system: Plasmodium falciparum; assay: Restoration of nuclear GCN5 activity in Plasmodium falciparum at 50 uM in presence of 5000 units/ml catalase
[21] = test system: Plasmodium falciparum; assay: Antimalarial activity against chloroquine-resistant Plasmodium falciparum Dd2; type: functional, organism-based; how it was run: as §2
[22] = test system: Plasmodium falciparum; assay: Decreased reactive oxygen species in Plasmodium falciparum with 1 mM ascorbic acid and 1 mM reduced glutathione; type: functional, organism-based; how it was run: as §6
[23] = test system: Plasmodium falciparum; assay: Inhibition of Plasmodium falciparum 3D7 recombinant GCN5 by HAT assay at 100 uM
How it was run: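 Recombinant PfGCN5 HAT domain (30 ng) with 1 μg bovine core histones preincubated ± drug in HAT buffer, 30°C, 10 min, then 0.1 μCi [3H]acetyl-CoA for 10 min. Half spotted on P-81 filters, washed at pH 9.2, scintillation counted; half resolved by SDS-PAGE/fluorography. DMSO solvent control; triplicates.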

[24] = test system: Plasmodium falciparum; assay: Growth inhibition of chloroquine-susceptible Plasmodium falciparum 3D7 at 20 uM; type: functional, organism-based; how it was run: as §7
[25] = test system: Plasmodium falciparum; assay: Increased DNA damage in Plasmodium falciparum after 12 hrs in TUNEL assay; type: functional, organism-based
How it was run: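 Ring-stage parasites exposed to 20 or 50 μM for 12 h, with or without 400 μM mannitol. Percoll-purified, fixed on poly-L-lysine slides, TUNEL with fluorescein-dUTP, propidium iodide counterstain. 300 cells scored per treatment for percent labeled; triplicate samples.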

[26] = test system: Plasmodium falciparum; assay: Decreased reactive oxygen species in Plasmodium falciparum with 50 uM mannitol; type: functional, organism-based; how it was run: as §6

COc1cc(/C=C/C(=O)CC(=O)/C=C/c2ccc(O)c(OC)c2)ccc1O [CURCUMIN]
95%: inhibition [23]
active: Activity [1] | Activity [3] | Activity [4] | Activity [5] | Activity [6] | Activity [7] | Activity [8] Dose-dependent effect | Activity [9] | Activity [10] | Activity [11] | Activity [12] | Activity [13] | Activity [14] | Activity [17] | Activity [18] | Activity [19] | Activity [20] | Activity [22] | Activity [24] | Activity [25] | Activity [26]
53.3 µM: IC90 [15]
41.3 µM: IC90 [2] | IC90 [16]
22.9 µM: IC50 [2] | IC50 [16]
27.4 µM: IC50 [21]
49.4 µM: IC90 [21]
29.6 µM: IC50 [15]
